Rin1 Abl inh – blocks binding of human Rin1 to Abl; AID 588664; 360,000 tested, 0.4% active; inhibition, % at 7.35 µM; P00519+Q13671; TR-FRET Rin1/Abl binding, biochemical; in the data active means inhibition above about 5%, passing the limit was not always enough
TbMetRS inhib – Trypanosoma brucei MetRS inhibition; purified T. brucei MetRS, ATP depletion, Kinase-Glo luminescence; 360,000 tested, 0.4% active; inhibition, % at 11.9 µM;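 active means inhibition above a per-plate cutoff of the control wells' mean inhibition plus 3 SD, cut at about 5.5% in these data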;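 further: 0% = DMSO wells median and 100% = median of wells with control inhibitor compound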
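technique = Kinase-Glo luminescence, ATP depletion format | system = purified MetRS (methionyl-tRNA synthetase) enzyme from Trypanosoma brucei | timing = 15 min preincubation, 2 h reaction, all 25 °C | evaluation = percent inhibition versus plate control medians | dosing = single dose, 11.9 µM final nominal, 0.9% final DMSO | also added = substrates ATP, L-methionine and bulk Escherichia coli tRNA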
PKA-R2B act – PKA-R2B complex activation; P22694+P31323; PKA-R2B holoenzyme dissociation, Cy5-IP20 fluorescence polarization; R2B truncated from residue 108, S112A mutant; 0% DMSO only, 100% 113 µM cGMP; activation, % at 11.4 µM; 340,000 tested, 0.079% active;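 active means activation above a cutoff set at the mean over all compounds plus 3 SD, cut at about 18% in these data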;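 further: higher means more holoenzyme dissociation and a rise in polarization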
H9c2 protect – protects H9c2 cardiomyocytes from peroxide injury; H2O2 injury protection, ATPLite, 2 h; protection from H2O2 cell death, % at 20 µM; 360,000 tested, 0.63% active; AID 588492;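 active means compounds giving at least 50% protection of heart cells from peroxide-induced death in the single-dose screen, raw or plate-pattern-corrected value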;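 further: 0% = DMSO wells with peroxide and 100% = DMSO wells without peroxide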
PKA-R1A activ – PKA-R1A complex activation | PKA-R1A dissociation, Cy5-IP20 fluorescence polarization; scaled: DMSO 0%, 113 µM cGMP 100% | activation, % at 11.4 µM | 340,000 tested, 0.083% active;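 active means percent activation above the mean of all tested compounds plus 3 SD, cut at about 19% in these data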;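 further: higher means more PKAc released from R1A so a rise in polarization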
TbMetRS confirm – Trypanosoma brucei MetRS inhibition confirmed. T. brucei MetRS enzyme, luminescence (ATP depletion). 1,400 tested, 93% active. AID 624412. shares compounds with TbMetRS inhib. inhibition, % at 11.9 µM; in the data active means inhibition above about 7%
Jurkat tox – counter-screen for T. brucei MetRS inhibitors: Jurkat cell cytotoxicity | shares compounds with TbMetRS inhib | Jurkat cells viability, ATP luminescence | inhibition, % at 8.3 µM | 1,400 tested, 12% active; in the data active means inhibition above about 15%;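 further: 0% = vehicle and 100% = reference inhibitor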
TbMetRS FP orth – inhibits T. brucei methionyl tRNA synthetase in orthogonal FP test. shares compounds with TbMetRS inhib. purified T. brucei MetRS, fluorescence polarization. inhibition, % at 11.9 µM. 1,400 tested, 44% active; in the data active means inhibition above about 17%;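 further: 0% = vehicle wells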
Starred values were filed as active, the others as inactive; . = no result given. The list is not random: actives were taken first. Their share in the collection is about 1.5%.

SMILES | Rin1 Abl inh | TbMetRS inhib | PKA-R2B act | H9c2 protect | PKA-R1A activ | TbMetRS confirm | Jurkat tox | TbMetRS FP orth
O=C(CCc1nc2ccccc2[nH]1)NCc1ccc2c(c1)OCO2 | -2 | 20* | 0 | 0 | 5 | 36* | -5 | 13
CN(C(=O)COC(=O)/C=C/c1ccc(Cl)c(Cl)c1)c1c(N)n(Cc2ccccc2)c(=O)[nH]c1=O | 1 | 0 | 6 | -7 | 3 | . | . | .
O=c1c2ccccc2c(/C=N/c2ncn[nH]2)c(O)n1Cc1ccccc1 | -4 | 0 | -5 | 8 | -2 | . | . | .
COc1ccc(N2C[C@H](CSC)[C@@H](CC(=O)Nc3ccc(Br)cc3)C2=O)cc1 | -4 | 19* | -8 | -18 | -14 | 43* | 0 | 19*
CCN(CC)c1ccc(/C=N/NC(=O)Cc2nnc(NC(=O)Nc3ccccc3)s2)cc1 | 0 | 8.4* | 5 | 5 | -4 | 9.2* | 3 | 5
Clc1ccc(OCCCCCN2CCCC2)c(Br)c1 | 0 | 6.2* | -6 | -2 | -1 | 13* | 13 | 4
Cc1cc(C)n(-c2ccc(C(=O)N3CCN(S(=O)(=O)c4ccc(Br)cc4Cl)CC3)cc2)n1 | 0 | 0 | 2 | -7 | -3 | . | . | .
O=C(/C=C/c1ccco1)Nc1nc(-c2ccccc2)cs1 | 3 | 0 | -4 | 2 | -8 | . | . | .
CCOc1ccc(CCNC(=O)CSCC(=O)Nc2cccc(C)c2)cc1OCC | 0 | -1 | -10 | 6 | 2 | . | . | .
Cc1cc2nc(-c3nnnn3Cc3ccccc3)c(=O)[nH]c2cc1C | . | 0 | . | . | . | . | . | .
O=C(Nc1nc(-c2ccccn2)cs1)c1ccc(Cl)s1 | 0 | 0 | 10 | 31 | 0 | . | . | .
Cc1nc(SCC(=O)NCc2ccccc2)c2c(=O)n(C)c(=O)n(C)c2n1 | -1 | 5.6* | 9 | 34 | 3 | 2 | 7 | -1
CN(C)c1ccc(N=Nc2ccc(S(N)(=O)=O)cc2)cc1 | -9 | 1 | 1 | -3 | 9 | . | . | .
O=C(CSc1nnc2c(n1)[nH]c1ccccc12)Nc1nncs1 | -4 | 24* | -3 | 7 | -12 | 43* | -3 | 19*
COc1ccc(CNC(=O)CCC(=O)Nc2ccc(Cl)cc2)cc1 | 0 | 7.1* | 3 | -2 | -2 | 17* | -1 | 6
C[C@H](O)[C@@H]1C(=O)N2CCc3c([nH]c4ccccc34)[C@@H]2C[C@@H]1N(C)Cc1ccc2c(c1)OCO2 | -2 | 89* | -2 | 3 | -9 | 102* | 0 | 83*
CC(C)(C)N1C(=O)c2ccccc2NC(=O)N1Cc1ccccc1 | -1 | 0 | -14 | 1 | -14 | . | . | .
COC(=O)C1=C(N)Oc2cc(C)n(Cc3cccnc3)c(=O)c2C1c1cc(OC)ccc1OC (stereo unspecified) | 2 | 40* | 2 | 2 | -1 | 6.1* | 2 | 4
O=C(C(=O)N1CCN(c2ccccc2Cl)CC1)c1c[nH]c2ccccc12 | -2 | 13* | -19 | 0 | 2 | 24* | 18* | 8
CN(C)c1ccc(C(CNC(=O)c2ccc(-c3ccccc3)cc2)N2CCOCC2)cc1 (stereo unspecified) | -2 | 0 | 0 | -1 | -6 | . | . | .
Cc1ccc(NC(=O)CN(C)C(=O)CCOc2cccc(C)c2)cc1 | -2 | 6.0* | 3 | -4 | -3 | 11* | 3 | 3
CCc1ccc(CN2CCC(Oc3ccc(C(=O)N4CCCC4)cc3)CC2)cc1 | 0 | 0 | -5 | -3 | -14 | . | . | .
CC1Cc2cc(S(=O)(=O)NCCc3ccccc3)ccc2N1C(=O)C1CC1 (stereo unspecified) | -2 | 0 | -9 | -11 | -11 | . | . | .
Cc1c(/C=N/Nc2nc3ccccc3[nH]2)c2ccccc2n1C | 0 | 5 | 4 | -15 | -12 | . | . | .
CCc1ccc2nc(N(CCN(C)C)C(=O)c3ccc4ncsc4c3)sc2c1 | 0 | -1 | -4 | 6 | 0 | . | . | .
O=c1[nH]c2cc3ccccc3cc2nc1-c1nnnn1C1CCCC1 | . | 52* | . | . | . | 61* | 69* | 40*

Screening results (PubChem BioAssay)
